Article PMC3604071 (Nature chemical biology, 2013)
“Also recorded” adds a separate entry of the source.

Key:
[1] = test system: myristoylation of c-Src; assay: c-Src myristoylation in COS-1 cells; type: cell-based; conditions: COS-1 cells expressing c-Src
Summary of the method: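 COS-1 cells were transfected with Shh, HA-Hhat and Src, with test compound or DMSO added the night before or at the start of starvation. After 1 h starvation in DMEM with 2% dialyzed FCS, 30 μCi/ml 125I-iodo-tridecanoate was added for 4 h at 37°C. RIPA lysates were cleared at 100,000xg, immunoprecipitated overnight at 4°C, resolved on 12.5% SDS-PAGE and quantified by phosphorimager. Duplicates, ≥3 repeats.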

[2] = target: Hhat (Homo sapiens, UniProt Q5VTY9); assay: RU-SKI 43 inhibition kinetics with purified Hhat and ShhN; type: biochemical; conditions: Ki with respect to 125I-iodo-palmitoylCoA, noncompetitive inhibitor; purified Hhat, 125I-iodo-palmitoylCoA titrated, 38μM ShhN
[3] = test system: Shh signaling (Gli1 activation) in NIH 3T3 cells; assay: Gli-responsive luciferase reporter assay in Shh-transfected NIH 3T3 cells; type: cell-based; conditions: for Gli-responsive luciferase activation (FL/RL ratio): NIH 3T3 cells cotransfected with Shh, 10 μM, 24 h
Summary of the method: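 NIH 3T3 cells cotransfected with pRL-TK, 8XGliBS-firefly luciferase (or mutant reporter) and Shh plasmids. Seeded 24 h later at 1×10^6 cells/well and grown to confluence. Treated 24 h with DMSO or 10 μM test compound. Firefly and Renilla luciferase measured in lysates; FL/RL ratio normalized to DMSO-treated cells.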

[4] = test system: palmitoylation of Fyn; assay: Fyn palmitoylation in COS-1 cells; type: cell-based; conditions: COS-1 cells expressing Fyn
Summary of the method: (§1)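 COS-1 cells co-transfected with Shh and HA-Hhat plus H-Ras or Fyn. Test compound or DMSO was added the night before or at the start of serum starvation. Cells were starved 1 h in DMEM with 2% dialyzed FCS, then labeled with 15–30 μCi/ml 125I-iodo-palmitate for 4 h at 37°C. Lysates in RIPA were cleared at 100,000xg, immunoprecipitated 16 h at 4°C, run on 12.5% SDS-PAGE and phosphorimaged. Duplicates, repeated ≥3 times.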

[5] = test system: Hhat-mediated Shh palmitoylation in COS-1 cells; assay: Shh palmitoylation in COS-1 cells; type: cell-based
Summary of the method: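 COS-1 cells transfected with Shh and HA-Hhat given test compound or DMSO overnight or from the start of […] serum starvation (DMEM, 2% dialyzed FCS). Labeled 4 h at 37°C with 15–30 μCi/ml 125I-iodo-palmitate. Lysed in RIPA, ultracentrifuged, immunoprecipitated 16 h at 4°C, SDS-PAGE with western blot and phosphorimaging. Duplicates, repeated at least three times.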

[6] = test system: palmitoylation of H-Ras; assay: H-Ras palmitoylation in COS-1 cells; type: cell-based; conditions: COS-1 cells expressing H-Ras N17
Summary of the method: as §1

[7] = test system: paracrine Shh signaling in C3H10T1/2 cells; assay: C3H10T1/2 alkaline phosphatase reporter assay; type: cell-based
Summary of the method: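 C3H10T1/2 reporter cells and COS-1 cells transfected with HA-Hhat and Shh plasmids plated alone or cocultured (4:1), 24 h at 37°C. Medium then switched to DMSO or 10 μM test compound for 72 h, with re-addition at 48 h. Alkaline phosphatase measured in lysates with a fluorogenic FDP substrate kit, read over 30 min at 5-min intervals; mean ± SD, n=3.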

[8] = test system: Shh and Hhat in COS-1 cells; assay: Shh autoprocessing, Shh/Hhat levels and localization in COS-1 cells; type: cell-based; conditions: 10µM, 5h
Summary of the method: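 COS-1 cells were transfected with Shh and HA-Hhat and reseeded on coverslips after 24 h. A day later they were fixed in 4% paraformaldehyde for 20 min and permeabilized with 0.2% Triton X-100. After blocking in 3% BSA, cells took rabbit anti-Shh (1:100) and mouse anti-HA (1:200) for 1 h, then Alexa-conjugated secondaries and Hoechst for 45 min. Confocal imaging at 63X: 5–10 images per slide, ≥2 slides per condition, three experiments. Protein levels by Western blot.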

[9] = Half-life in mouse plasma after IV administration; type: in vivo
[10] = target: T1, Porcupine (Mus musculus, UniProt Q9JJJ7); assay: Wnt3a fatty acylation by Porcupine in L Wnt-3a cells; type: cell-based; conditions: Mouse L Wnt-3a cells, FLAG-Porcupine
T1 sequence (Q9JJJ7 1-461): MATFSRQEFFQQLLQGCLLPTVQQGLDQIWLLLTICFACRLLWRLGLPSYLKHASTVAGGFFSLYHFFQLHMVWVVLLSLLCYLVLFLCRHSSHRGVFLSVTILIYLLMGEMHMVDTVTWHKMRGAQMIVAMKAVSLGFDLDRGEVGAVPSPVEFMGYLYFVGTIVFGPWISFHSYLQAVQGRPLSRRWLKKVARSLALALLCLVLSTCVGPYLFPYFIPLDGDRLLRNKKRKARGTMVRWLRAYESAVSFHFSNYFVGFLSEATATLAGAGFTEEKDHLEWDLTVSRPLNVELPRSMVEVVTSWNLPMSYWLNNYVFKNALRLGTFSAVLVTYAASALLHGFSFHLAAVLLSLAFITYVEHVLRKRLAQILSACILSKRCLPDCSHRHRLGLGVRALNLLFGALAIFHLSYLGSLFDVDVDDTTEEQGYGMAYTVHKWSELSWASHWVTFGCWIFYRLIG
Summary of the method: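 Mouse L-Wnt3a cells transfected with 6 μg FLAG-Porcupine or empty vector. After 48 h, serum-starved 3 h in DMEM with 2% dialyzed FCS plus DMSO, 10 μM test compound or 100 nM reference Porcupine inhibitor. Labeled 6 h with 40 μCi 125I-iodo-pentadecanoate. Wnt3a and FLAG-Porcupine immunoprecipitated 16 h at 4°C, then SDS-PAGE, western blot, phosphorimaging. Duplicates, repeated three times.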

[11] = test system: Shh signaling in SuFu−/− cells; assay: Gli luciferase reporter assay in SuFu-/- cells; type: cell-based, murine; conditions: 10 μM, 24h
Summary of the method: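 SuFu−/− mouse embryonic fibroblasts transfected with wild-type or mutant 8XGliBS-firefly luciferase plus pRL-TK Renilla plasmids. Reseeded 24 h later, grown to confluence, then given DMSO or 10 μM test compound for 24 h. Dual luciferase measured in lysates as FL/RL ratio; mean ± SD (n=2–4), experiment run at least twice.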

[12] = test system: Gli1 activation in Shh Light II cells; assay: Gli luciferase reporter assay in Shh Light II cells; type: cell-based; conditions: 10 μM RU-SKI 43, 24 h
Summary of the method: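 Shh Light II cells (stable Gli1 luciferase reporter) grown to confluence, moved to 0.5% serum medium, and exposed 24 h to DMSO or 10 μM test compound, with or without 100 nM SAG or 1 μg/mL Shh (C24II). Dual firefly/Renilla luciferase read in lysates. FL/RL ratio normalized to cells given DMSO or compound alone; experiment done at least twice.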

Chain of Hhat (Q5VTY9 whole entry): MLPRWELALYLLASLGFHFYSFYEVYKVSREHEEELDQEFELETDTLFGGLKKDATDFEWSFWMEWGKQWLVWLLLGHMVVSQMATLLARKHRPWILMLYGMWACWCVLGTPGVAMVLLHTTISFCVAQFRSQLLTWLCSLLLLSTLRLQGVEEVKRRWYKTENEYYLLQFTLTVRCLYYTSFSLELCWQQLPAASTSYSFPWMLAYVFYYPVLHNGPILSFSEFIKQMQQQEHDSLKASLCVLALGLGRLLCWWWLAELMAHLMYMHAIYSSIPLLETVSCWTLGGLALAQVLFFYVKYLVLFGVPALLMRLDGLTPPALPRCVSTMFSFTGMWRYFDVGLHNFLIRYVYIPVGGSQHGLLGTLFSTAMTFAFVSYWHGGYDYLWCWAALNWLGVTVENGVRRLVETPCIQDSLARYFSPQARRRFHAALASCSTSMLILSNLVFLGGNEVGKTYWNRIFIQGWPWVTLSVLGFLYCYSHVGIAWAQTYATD

For `CCC(C)CNCC(=O)N1CCc2sccc2C1COc1cccc(C)c1` (stereo not shown) [RU-SKI 43, 2-((2-methylbutyl)amino)-1-(4-((m-tolyloxy)methyl)-6,7-dihydrothieno[3,2-c]pyridin-5(4H)-yl)ethanone], which “Myristoylation of c-Src” value [1] is on record?
The value was “Neither palmitoylation of H-Ras and Fyn nor myristoylation of c-Src was affected”.

And the Ki [2]?
Its Ki is 6.9 µM.

What about the “Gli-responsive luciferase activation (FL/RL ratio)” value [3] of the same molecule?
Its value is “blocks Gli activation; also recorded: blocked luciferase activation”.

What about the “Rescue of the inhibitory effect with SAG or Shh (C24II)” value ([3]; Shh-transfected NIH 3T3 cells, 10µM RU-SKI 43 with 100nM SAG or 1µg/mL Shh (C24II), 24h) of the same molecule?
The value was “not able to rescue”.

And the “Palmitoylation of Fyn” value [4]?
Its value is “Neither palmitoylation of H-Ras and Fyn nor myristoylation of c-Src was affected”.

And the “Inhibition of Shh palmitoylation in cells” value ([5]; COS-1 cells expressing HA-Hhat and Shh, 0, 10 or 20 μM, 5 h)?
Its value is “Dose-dependent inhibition”.

What about the “Radiolabel incorporation into ShhN in cells” value ([5]; COS-1 cells expressing HA-Hhat and Shh, 25 μM compound, 16 h) of the same molecule?
Its value is “strongly inhibited”.

And the “Palmitoylation of Shh by endogenous Hhat” value ([5]; COS-1 cells transfected with Shh only, 10 µM)?
The value was “inhibited”.

What about the “Effect of Hhat overexpression on inhibition of Shh palmitoylation” value ([5]; transfected COS-1 cells, increasing amounts of Hhat, 10µM) of the same molecule?
Its value is “reduced the ability of RU-SKI 43 to inhibit Shh palmitoylation”.

And the “Effect of Porcupine overexpression on inhibition of Shh palmitoylation” value ([5]; transfected COS-1 cells, increasing amounts of Porcupine, 10µM)?
The value was “no effect”.

What about the “Palmitoylation of H-Ras” value [6] of the same molecule?
The value was “Neither palmitoylation of H-Ras and Fyn nor myristoylation of c-Src was affected”.

And the “Alkaline phosphatase (AP) activity” value ([7]; C3H10T1/2 cocultured with COS-1 expressing Shh and Hhat, 10 μM, 72h)?
The value was “blocks paracrine Shh signaling; also recorded: reduced to baseline”.

What about the “Shh autoprocessing, steady-state levels of Shh and Hhat, subcellular localization of Shh and Hhat” value [8] of the same molecule?
The value was “did not alter”.

And the half-life [9]?
Its half-life is 17 min.

And the “Fatty acylation of Wnt3a by Porcupine” value ([10]; 10 μM)?
The value was “does not inhibit Porcupine; also recorded: no effect”.

What about the “Effect on Shh signaling in SuFu−/− cells” value [11] of the same molecule?
The value was “does not affect Shh pathway activation; also recorded: no effect”.

What about the “Effect on activation of Gli1 by SAG” value ([12]; 100 nM SAG) of the same molecule?
Its value is “does not affect exogenous Shh pathway activation; also recorded: no effect”.

What about the “Effect on activation of Gli1 by recombinant Shh (C24II)” value ([12]; 1μg/mL Shh (C24II)) of the same molecule?
The value was “does not affect exogenous Shh pathway activation; also recorded: no effect”.

With `Cc1cc(-c2ccc(CC(=O)Nc3ccc(-c4cccnc4)cc3)cc2)ccn1` [Wnt C59, reference compound] as the molecule, how does the “Fatty acylation of Wnt3a by Porcupine” value ([10]; 100 nM) read?
Its value is “blocked radiolabel incorporation”.

With `Cc1c(C(=O)Nc2ccc(N3C[C@@H](C)O[C@@H](C)C3)nc2)cccc1-c1ccc(OC(F)(F)F)cc1` [LDE225, reference compound] as the molecule, how does the “Gli-responsive luciferase activation (FL/RL ratio)” value [3] read?
Its value is “blocked luciferase activation”.

With `CNC1CCC(N(Cc2cccc(-c3ccncc3)c2)C(=O)c2sc3ccccc3c2Cl)CC1` (stereo not shown) [SAG, reference compound] as the molecule, how does the “Gli1 activation in untreated Shh-expressing cells” value ([3]; Shh-expressing NIH 3T3 cells, 100nM SAG) read?
The value was “neither SAG (Supplementary Fig. 8) nor overexpression of Smo[17] activated Gli1 to levels higher than those achieved with Shh alone”.

B1: Noggin: the BMP inhibitor Noggin (protein, UniProt Q13253 28-232, looked up)
Noggin: QHYLHIRPAPSDNLPLVDLIEHPDPIFDPKEKDLNETLLRSLLGGHYDPGFMATSPPEDRPGGGGGAAGGAEDLAELDQLLRQRPSGAMPSEIKGLEFSEGLAQGKKQRLSKKLRRKLQMWLWSQTFCPVLYAWNDLGSRFWPRYVKVGSCFSKRSCSVPEGMVCKPSKSVHLTVLRWRCQRRGGQRCGWIPIQYPIISECKCSC
Which “Alkaline phosphatase (AP) activity” value ([7]; BMP inhibitor control, concentration not given) does the source give for B1 here?
Its value is “no effect”.
